Experimental data gathered from unrelated publications.
Lines come from different studies, so protocols differ.
Target: Casein kinase I isoform epsilon (CSNK1E, Homo sapiens, UniProt P49674)

Compound | test | conditions | measurement | result
CC(C)(C)c1cc(C=C(C#N)C#N)cc(Br)c1O | enzyme activity, inhibitor | 0.5 µM | remaining activity | 92.1%
COc1ncccc1-c1cnn2ccc(N3CCN(C(=O)OC(C)C)CC3)nc12 | binding, competition with immobilised ligand | 1 µM | remaining binding | 86%
O=c1[nH]c2ccccc2n1C1CCN(Cc2ccc(-c3[nH]c4cc5ncnc5cc4nc3-c3ccccc3)cc2)CC1 | enzyme activity | 0.5 µM | remaining activity | 107%
Nc1ncc(-c2nc(N3CCOCC3)nc(N3CCOCC3)n2)c(C(F)F)n1 | binding, competition with immobilised ligand | 10 µM | remaining binding | 38%
Cn1cc(-c2cc(F)cc(N3CCn4c(cc5c4CCCC5)C3=O)c2CO)cc(Nc2ccc(N3CCN(C4COC4)CC3)cn2)c1=O | enzyme activity, inhibitor | 0.1 µM | inhibition | 12%
N#CC1(c2ccccn2)CCN(Cc2cc(C(=O)O)c(=O)n3ccccc23)CC1 | cell-free assay, competition with immobilised ligand | 1 µM | remaining binding | 100%
Cc1nn(C)cc1-c1nc2c(N3CCN(Cc4ccc(Cl)cc4)CC3)c(Cl)cnc2[nH]1 | binding, competition with immobilised ligand | 1 µM | remaining binding | 99%
Cn1cc(-c2cccc(N3CCc4c(sc5c4CC(C)(C)C5)C3=O)c2CO)cc(Nc2ccncn2)c1=O | enzyme activity, inhibitor | 1 µM | inhibition | 1%
Cn1cncc1[C@@](O)(COc1ccc(C#N)cc1-c1ccc(OC(F)(F)F)cc1)c1ccc(C#N)cc1 | cell-free assay, competition with immobilised ligand | 1 µM | remaining binding | 100%
